In ChEMBL document CHEMBL1121464, “14-(Arylhydroxyamino)codeinones and derivatives as analgetics and antagonists” (1980):
Several values for one entry are separate records, joined by “and”; a condition that tells them apart may be missing. Equal values may be shown once. Activity calls are given as the source filed them.

Columns and labels:
[1] = test system: Mus musculus; test: Tested for analgesic activity using writhing test in mice at 20 mg/kg upon subcutaneous administration; type: functional; details: sc
[2] = test system: Mus musculus; test: Tested for antagonistic activity using Straub tail test in mice at 20 mg/kg upon subcutaneous administration; type: functional; details: sc
[3] = species on record: Mus musculus; test: Maximum percent analgesia using tail flick test in mice; type: functional
Method in brief: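 Young male Swiss mice (ca. 35 g) restrained in cylinders, with the tail exposed to 54 °C water. Reaction time (shorter of a pair) taken pre-dose and every 15 min to 2 h. Naive non-responders under 2.2 s excluded; 5 s cutoff. Dosed ip at 20 mg/kg in propylene glycol or water, 9–11 mice per group. […] Analgesia defined as PRT >2.6 s; the value is the peak percentage of analgesic mice at any time point.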

[4] = test system: Mus musculus; test: Tested for analgesic activity using writhing test in mice at 20 mg/kg upon subcutaneous administration; Inactive; type: functional, organism-based; design: dose 20 mg/kg
[5] = test system: Mus musculus; test: Tested for antagonistic activity using Straub tail test in mice at 20 mg/kg upon subcutaneous administration; Inactive; type: functional, organism-based; design: dose 20 mg/kg

SMILES	ED50 [1] [mg/kg]	ED50 [2] [mg/kg]	Analgesia [3]	ED50 [4]	ED50 [5]
COc1ccc2c(c1O)C13CCN(C)C(C2)C12C=CC(=O)C3ON2c1ccccc1 (centres undefined)	1.87	> 40	50%	–	–
C=CCN1CC[C@]23c4c5ccc(O)c4O[C@H]2C(=O)CC[C@@]3(O)[C@H]1C5 [NALOXONE]	–	–	32%	inactive	–
COc1ccc2c3c1OC1C(=O)C=CC4(N(O)c5ccc(F)cc5)C(C2)N(CC2CC2)CCC314 (centres undefined)	~40	12	32%	–	–
COc1ccc2c3c1OC1C(=O)CCC4(Nc5ccccc5)C(C2)N(CC2CC2)CCC314 (centres undefined)	~40	~10.5	10%	–	–
COc1ccc2c3c1OC1C(=O)CCC4(Nc5ccc(F)cc5)C(C2)N(CC2CC2)CCC314 (centres undefined)	~25	~5	32%	–	–
COc1ccc2c3c1OC1C(=O)CCC4(Nc5ccc(F)cc5)C(C2)N(C)CCC314 (centres undefined)	0.76	> 40	10%	–	–
COc1ccc2c3c1OC1C(=O)CCC4(Nc5ccccc5)C(C2)N(C)CCC314 (centres undefined)	1.04	> 40	10%	–	–
COc1ccc2c(c1O)C13CCN(C)C(C2)C12C=CC(=O)C3ON2c1ccc(F)cc1 (centres undefined)	2.53	> 40	90%	–	–
COc1ccc2c3c1OC1C(=O)C=CC4(N(O)c5ccccc5)C(C2)N(C)CCC314 (centres undefined)	1.45	> 20	20%	–	–
COc1ccc2c3c1OC1C(=O)C=CC4(N(O)c5ccc(F)cc5)C(C2)N(C)CCC314 (centres undefined)	0.71	> 40	30%	–	–
COc1ccc2c3c1OC1C(=O)C=CC4(NO)C(C2)N(C)CCC314 (centres undefined)	5	> 20	10% and 20%	–	–
COc1ccc2c3c1OC1C(=O)C=CC4(N(O)c5ccccc5)C(C2)N(CC2CC2)CCC314 (centres undefined)	> 40	~7	32%	–	–
CN1CC[C@]23c4c5ccc(O)c4O[C@H]2[C@@H](O)C=C[C@H]3[C@H]1C5 [MORPHINE]	0.26	–	80%	–	inactive
COc1ccc2c(c1O)C13CCN(CC4CC4)C(C2)C12C=CC(=O)C3ON2c1ccc(F)cc1 (centres undefined)	~31	> 40	20%	–	–
COc1ccc2c(c1O)C13CCN(CC4CC4)C(C2)C12C=CC(=O)C3ON2c1ccccc1 (centres undefined)	> 40	> 40	20%	–	–
